Results on 9 molecules are retold here after ChEMBL document CHEMBL3600302, “A Ligand-Based Drug Design. Discovery of 4-Trifluoromethyl-7,8-pyranocoumarin as a Selective Inhibitor of Human Cytochrome P450 1A2” (J Med Chem, 2015).

One may read the Ki as a dissociation constant, usually derived from enzyme kinetics or from competition with a known ligand.

The target in one data set is T1, Cytochrome P450 1A1 (Homo sapiens, UniProt P04798).
T1 sequence (P04798 whole entry): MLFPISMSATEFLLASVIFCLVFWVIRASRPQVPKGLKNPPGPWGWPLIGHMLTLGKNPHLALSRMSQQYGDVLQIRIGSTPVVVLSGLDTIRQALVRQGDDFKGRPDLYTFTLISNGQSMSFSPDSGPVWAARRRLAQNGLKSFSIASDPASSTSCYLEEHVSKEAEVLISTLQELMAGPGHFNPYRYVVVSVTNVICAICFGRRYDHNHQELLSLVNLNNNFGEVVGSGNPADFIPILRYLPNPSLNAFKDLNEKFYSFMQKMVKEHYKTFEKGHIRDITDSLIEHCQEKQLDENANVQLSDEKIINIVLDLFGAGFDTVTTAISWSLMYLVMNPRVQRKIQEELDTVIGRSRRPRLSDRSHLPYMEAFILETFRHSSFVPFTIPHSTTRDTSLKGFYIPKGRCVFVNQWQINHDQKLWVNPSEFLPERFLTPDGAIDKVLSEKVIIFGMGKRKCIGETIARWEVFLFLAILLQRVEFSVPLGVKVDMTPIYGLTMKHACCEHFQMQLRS
Kind of data set: Inhibition of human microsomal CYP1A1-dependent ethoxyresorufin-O-deethylase activity by spectrofluorimetric analysis in presence of NADPH regenerating solution. In a few lines:
(§1)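 Microsomal P450 (final 5 nM) in 0.1 M potassium phosphate pH 7.6 with MgCl2 at 37 °C. Substrate final 5 µM: ethoxyresorufin for 1A1/1B1, methoxyresorufin for 1A2. […] Ki was taken as the x-intercept of Dixon plots (1/v0 vs [I]). Mean ± SD of three independent experiments. Selectivity ratios are ratios of these Ki.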

For data set [1], the target named is T2, Cytochrome P450 1A2 (Homo sapiens, UniProt P05177).
T2 sequence (P05177 whole entry): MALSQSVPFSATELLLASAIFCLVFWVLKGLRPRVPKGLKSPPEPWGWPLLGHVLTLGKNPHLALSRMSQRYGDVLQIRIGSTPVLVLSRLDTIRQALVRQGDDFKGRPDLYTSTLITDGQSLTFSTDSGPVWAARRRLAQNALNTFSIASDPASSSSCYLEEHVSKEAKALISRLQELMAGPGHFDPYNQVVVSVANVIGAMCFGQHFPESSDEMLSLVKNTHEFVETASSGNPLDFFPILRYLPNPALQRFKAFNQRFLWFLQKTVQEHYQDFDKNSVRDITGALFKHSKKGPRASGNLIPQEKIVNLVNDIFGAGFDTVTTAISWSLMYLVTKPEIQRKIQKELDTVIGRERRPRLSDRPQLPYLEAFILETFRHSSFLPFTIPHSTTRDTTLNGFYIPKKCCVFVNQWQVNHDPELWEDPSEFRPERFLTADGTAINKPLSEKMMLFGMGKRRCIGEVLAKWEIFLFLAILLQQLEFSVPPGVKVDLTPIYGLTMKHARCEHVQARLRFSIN
Kind of data set: Inhibition of human microsomal CYP1A2-dependent methoxyresorufin-O-demethylase activity by spectrofluorimetric analysis in presence of NADPH regenerating solution. In a few lines: (§2)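 Microsomal P450 (final 5 nM) in 0.1 M potassium phosphate pH 7.6 with MgCl2 at 37 °C. Substrate final 5 µM: ethoxyresorufin for 1A1/1B1, methoxyresorufin for 1A2. Ki was taken as the x-intercept of Dixon plots (1/v0 vs [I]). Mean ± SD of three independent experiments. Selectivity ratios are ratios of these Ki.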

Data set [2] addresses T2, Cytochrome P450 1A2. Kind of data set: Time-dependent inhibition of human microsomal CYP1A2-dependent methoxyresorufin-O-demethylase activity by spectrofluorimetric analysis in presence of NADPH regenerating solution. The method in brief:
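1A2 MROD run with NADPH at 0.0125, 0.025, 0.05 and 0.1 µM inhibitor, product monitored continuously over 6 min. Activity at different times came from first derivatives of product curves, expressed as % of control remaining. KI and limiting kinact were derived from the resulting linear plot.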

A further data set concerns the target T3, Cytochrome P450 1B1 (Homo sapiens, UniProt Q16678).
T3 sequence (Q16678 whole entry): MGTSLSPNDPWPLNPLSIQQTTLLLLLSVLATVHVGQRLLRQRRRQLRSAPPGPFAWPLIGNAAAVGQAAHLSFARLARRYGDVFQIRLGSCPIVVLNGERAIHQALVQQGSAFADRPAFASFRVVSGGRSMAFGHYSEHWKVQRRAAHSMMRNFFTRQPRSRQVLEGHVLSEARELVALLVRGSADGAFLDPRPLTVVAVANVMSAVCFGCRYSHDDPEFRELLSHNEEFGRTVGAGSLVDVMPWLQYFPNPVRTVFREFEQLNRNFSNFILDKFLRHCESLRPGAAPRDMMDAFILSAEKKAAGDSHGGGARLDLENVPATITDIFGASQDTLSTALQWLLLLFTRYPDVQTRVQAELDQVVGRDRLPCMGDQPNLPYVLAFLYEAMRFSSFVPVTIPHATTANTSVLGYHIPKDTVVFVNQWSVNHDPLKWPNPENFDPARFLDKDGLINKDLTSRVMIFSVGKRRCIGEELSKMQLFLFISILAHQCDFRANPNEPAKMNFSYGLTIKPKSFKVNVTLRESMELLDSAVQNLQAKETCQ
Kind of data set: Inhibition of human microsomal CYP1B1-dependent ethoxyresorufin-O-deethylase activity by spectrofluorimetric analysis in presence of NADPH regenerating solution. The method in brief: as §2

The species entered for data set [3] is Homo sapiens. Kind of data set: Selectivity ratio of Ki for human microsomal CYP1A1 to Ki for human microsomal CYP1A2. In a few lines:
as §1

The species named for data set [4] is Homo sapiens. In words: Selectivity ratio of Ki for human microsomal CYP1B1 to Ki for human microsomal CYP1A2. The method in brief: as §1
In data set [5] the target is T2, Cytochrome P450 1A2. In words: Inhibition of CYP1A2-dependent methoxyresorufin-O-demethylase activity in human HepG2 cells at 10^-5 M preincubated for 24 hrs followed by substrate addition measured at 10, 30, 60 mins by fluorescence assay. Type of data set: cell-based. Particulars: hepg2, 1 h, 10 µM; call rule not given here. The method in brief:
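HepG2 cells (DMEM, 10% FBS) were plated at 2 × 10^5 per well overnight. They were exposed 24 h to compound (final 10^-4 to 10^-7 M) in DMSO, with βNF 10^-5 M as positive control. Cells were PBS-washed and given medium with 5 × 10^-6 M methoxyresorufin. Resorufin fluorescence (ex 535/em 585 nm) was read at 10, 30 and 60 min. Triplicate, three independent runs, unpaired t test versus DMSO.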

For `O=c1cc(-c2ccccc2)oc2c3c(ccc12)OCC=C3`, on Cytochrome P450 1A1, the inhibition constant Ki was found to be 0.27 µM.

Turning to `O=c1cc(-c2ccccc2)c2ccc3c(c2o1)OCO3`, the Ki is greater than 200 µM on Cytochrome P450 1A1 and 3.55 µM on Cytochrome P450 1A2 [1]. The TDI result at Cytochrome P450 1A2 [2] is listed as “Not Active”.

On to `Cc1nc2c([nH]1)c(=O)n(C)c(=O)n2Cc1ccco1` [FURAFYLLINE], for which the inhibitory constant (Ki) on Cytochrome P450 1A1 and at Cytochrome P450 1B1 was greater than 200 µM in each case.

On to `O=c1cc(-c2ccccc2)oc2c3c(cc(O)c12)OCC=C3`, for which the Ki at Cytochrome P450 1A1 is 0.11 µM; on Cytochrome P450 1B1, 0.0056 µM.

In the case of `Cc1cc(=O)oc2c3c(ccc12)OCC=C3`, the Ki was determined as 110 µM at Cytochrome P450 1A1, 1.51 µM at Cytochrome P450 1A2 [1] and 12 µM on Cytochrome P450 1B1. Moreover, the results for the Ratio Ki in the data set filed under Homo sapiens [3] and in the data set filed under Homo sapiens [4] were 73 and 7.9, respectively. Further, the TDI result on Cytochrome P450 1A2 [2] is recorded as “Not Active”.

Take `Cc1cc2c(ccc3c(C)cc(=O)oc32)o1`: the results for the Ki at Cytochrome P450 1A1, at Cytochrome P450 1A2 [1] and on Cytochrome P450 1B1 were 37.9 µM, 1.15 µM and 7.46 µM, respectively. Also, the figures for the Ratio Ki in the data set filed under Homo sapiens [3] and in the data set listed under Homo sapiens [4] were 33 and 6.5, respectively. Besides, the TDI result on Cytochrome P450 1A2 [2] is listed as “Not Active”.

For the molecule `O=c1cc(-c2ccccc2)c2ccc3c(c2o1)C=CCO3`, the inhibitory constant (Ki) turned out to be 25.2 µM at Cytochrome P450 1A1, 1.29 µM on Cytochrome P450 1A2 [1] and 5.04 µM at Cytochrome P450 1B1. For the same molecule, the Ratio Ki is 20 in the data set filed under Homo sapiens [3] and 3.9 in the data set listed under Homo sapiens [4]. The TDI result at Cytochrome P450 1A2 [2] is on record as “Not Active”.

On to `O=c1cc(-c2ccccc2)oc2ccc3ccccc3c12` [BETA-NAPHTHOFLAVONE], for which, on Cytochrome P450 1A2 [5], the “inhibition (INH)” value is “Not Active”.

For the molecule `Cc1cc2c(ccc3c(C(F)(F)F)cc(=O)oc32)o1`, the inhibitory constant (Ki) at Cytochrome P450 1A1 is 60.7 µM; on Cytochrome P450 1A2 [1], 1.35 µM; at Cytochrome P450 1B1, 46.8 µM. In addition, the Ratio Ki in the data set listed under Homo sapiens [3] was 45; in the data set listed under Homo sapiens [4], 35. In addition, the TDI entry on Cytochrome P450 1A2 [2] is given as “Not Active”.
